Compound activity (PubChem)
PDI inh: PDI (human) enzyme inhibition; AID 588391; 350,000 tested, 0.052% active; inhibition, % at 10 µM; PDI insulin aggregation turbidity, A650, 90 min; P07237;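 active = mean inhibition across replicates of 30% or more, whatever share of single replicates reach that level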
Target sequence (P07237 whole entry, looked up): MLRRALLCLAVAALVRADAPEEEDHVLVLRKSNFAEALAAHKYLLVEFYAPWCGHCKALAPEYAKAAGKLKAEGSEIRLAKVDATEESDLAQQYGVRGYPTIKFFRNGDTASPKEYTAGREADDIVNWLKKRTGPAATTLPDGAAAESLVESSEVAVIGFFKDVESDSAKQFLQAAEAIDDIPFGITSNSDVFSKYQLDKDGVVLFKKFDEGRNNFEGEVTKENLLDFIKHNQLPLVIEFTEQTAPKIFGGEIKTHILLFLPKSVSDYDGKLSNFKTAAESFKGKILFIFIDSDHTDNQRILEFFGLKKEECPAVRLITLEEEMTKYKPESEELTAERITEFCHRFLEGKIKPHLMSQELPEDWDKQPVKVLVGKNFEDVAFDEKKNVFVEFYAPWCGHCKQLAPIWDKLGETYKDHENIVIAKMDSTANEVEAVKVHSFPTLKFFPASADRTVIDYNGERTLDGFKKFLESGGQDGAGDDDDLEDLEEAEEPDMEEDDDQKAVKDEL
DENV2 CPE rescue: DENV2-induced cell death inhibition; DENV2-infected cells, cytopathic effect rescue, plate reader; CPE inhibition, % at 9.99 µM; 350,000 tested, 1.7% active; AID 651640; in the data active = CPE inhibition above about 20%, passing the limit was not always enough; tested in BHK-21 cells;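 also: 0% = median of neutral control wells and 100% = median of positive control wells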
ERp5 block: ERp5 (human) disulfide isomerase inhibition; 350,000 tested, 0.05% active; ERp5 insulin aggregation, absorbance 650 nm, 90 min; Q15084; AID 651711; inhibition, % at 9.99 µM;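 active = mean replicate inhibition above about 25%, with every replicate also reaching it, limit read from the data, passing the limit was not always enough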
Cneo AK release: Cryptococcus neoformans lysis via adenylate kinase release; C. neoformans lysis, adenylate kinase release luminescence, 4 h; normalised: neutral wells 0, clomiphene wells 100; lysis activity, % at 15 µM; 360,000 tested, 0.2% active; AID 651654;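 active = mean lysis activity across replicates of at least 80%, whatever share of replicates individually reach that level; inactive = mean lysis activity below 80%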
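Material: C. neoformans cells | Amount: Yeast cell density of 5 × 10^6 cells/mL | Medium: Fresh YPD growth medium | Dosing: Single dose | Times: Static 4 h at 37 °C with compound, 1 h detection | Detection: AK luminescence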
Statin myotox sup: protects C2C12 myotubes from simvastatin toxicity; ATP luminescence, 48 h; scaled: DMSO 0, geranylgeraniol control 100; 330,000 tested, 0.78% active; AID 602340; rescue of ATP level, % at 7.49 µM;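 active = mean ATP rescue above about 67%, or every replicate alone reaching that limit, limit read from the data, passing the limit was not always enough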;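 also: myotubes were challenged with 10 µM simvastatin during compound exposure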
F508del corr: CFTR F508del correction in bronchial cells | CFBE cells, YFP halide quenching; stimulated with forskolin plus potentiator P3; % fluorescence drop versus neutral controls | activity (quench increase), % at 7.58 µM | 350,000 tested, 0.36% active | AID 720511;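 active = mean added fluorescence quench of at least 8% versus neutral control, with both replicates also reaching 8%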;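 also: cells transiently co-express mutant CFTR-F508del with the halide-sensitive YFP; corrector assay measuring rescue of mutant channel to the surface after 24 h compound exposure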
* marks the source's active call; other numbers are inactive results; ? = inconclusive; . = no result given. Hits are enriched below; roughly 2.3% of the tested compounds scored in any of these assays.

SMILES | PDI inh | DENV2 CPE rescue | ERp5 block | Cneo AK release | Statin myotox sup | F508del corr
O=C(c1ccc(Cl)cc1)N1CCCC(c2ccccc2)=N1 | -0.9 | . | . | 4.8 | 79.8* | .
Cc1ccc(S(=O)(=O)N(CC(=O)N/N=C\c2cccs2)c2cccc3cccnc23)cc1 | -1.3 | 6.2 | 0.7 | . | . | .
O=C(Nc1ccccc1C(=O)NCCCn1ccnc1)c1ccccc1 | 3.8 | -2.6 | 1.0 | 1.4 | 122.0* | -0.7
CCOC(=O)CC1(C)Sc2ccccc2N1S(=O)(=O)c1ccc(C)cc1 (stereo not given) | . | 63.2* | 5.5 | . | . | -1.5
COCC(=O)N1[C@H](C#N)[C@H](c2ccc(C#Cc3ccccc3F)cc2)[C@H]1CO | . | ? | 5.3 | 83.0* | -2.9 | 1.6
CCc1ccccc1OCCCCN1CCCC1 | -1.6 | . | 5.4 | -1.9 | . | .
C[C@H](O)C#Cc1ccc([C@H]2[C@@H](CO)N3CCCCN(CC4CC4)C[C@H]23)cc1 | . | 22.5* | -0.6 | -4.6 | 11.8 | -1.4
CN1CCN(C(=O)c2cc3c(c(-c4cccc(C5=CCCC5)c4)n2)[C@H](CCO)N([S@@](=O)C(C)(C)C)C3)CC1 | . | -1.6 | -2.8 | 2.0 | 10.8 | -7.0
Cc1noc(C)c1NC(=O)N(C)C[C@H]1Oc2ccc(NC(=O)C3CC3)cc2CC(=O)N([C@H](C)CO)C[C@H]1C | . | 4.6 | -3.6 | -2.2 | 14.7 | -3.0
CCCN1C[C@H](C)[C@H](OC)CN(C)C(=O)c2cc(NC(=O)C3CC3)ccc2OC[C@@H]1C | . | -4.0 | -4.8 | -15.2 | 10.2 | 1.3
COCC(=O)N(C)C[C@H]1Oc2ncc(-c3ccccc3F)cc2C(=O)N([C@@H](C)CO)C[C@H]1C | . | . | -5.8 | 86.8* | -9.1 | -2.7
CN(C)CC#Cc1ccc([C@H]2[C@@H](CO)N3CCCCN(C(=O)c4ccc5c(c4)OCO5)C[C@H]23)cc1 | . | 22.3* | -6.2 | -1.3 | -10.9 | 0.6
C[C@H](CO)N1C[C@H](C)[C@@H](CN(C)Cc2ccncc2)Oc2c(NS(C)(=O)=O)cccc2C1=O | . | 5.2 | 3.0 | 4.5 | -4.5 | -0.4
O=C(CSc1nnnn1-c1ccccc1)NC(=O)NCc1ccco1 | 7.9 | . | . | -0.9 | 95.0* | .
O=C(COc1ccc(F)cc1)Nc1ccc2c(c1)OCCO2 | -11.4 | 102.2* | 1.1 | -6.1 | . | -0.9
COCC(=O)N1[C@@H](C#N)[C@@H](c2ccc(C3=CCCCC3)cc2)[C@@H]1CO | . | 24.1* | -10.2 | -3.0 | -35.9 | -2.6
COCC(=O)N(C)C[C@H]1Oc2cc(C#CC(C)(C)O)ccc2S(=O)(=O)N([C@@H](C)CO)C[C@H]1C | . | -9.7 | 68.2* | 4.7 | -5.3 | 1.1
O=C(NC(=S)NCC1COc2ccccc2O1)c1ccccc1 (stereo not given) | 2.5 | . | . | 160.6* | -12.4 | .
CCOC(=O)c1[nH]c2ccc(OC)cc2c1NC(=O)CCN1CCCC(C)C1 (stereo not given) | -4.3 | . | . | -1.7 | 144.7* | .
CCCNC(=O)N1[C@H](CO)[C@H](c2ccccc2-c2ccccc2)[C@@H]1C#N | . | 108.7* | 2.7 | . | . | -1.5
COc1ccccc1NC(=O)N[C@H]1CC[C@H](CCn2cc(-c3ccccc3OC)nn2)O[C@H]1CO | . | ? | 0.4 | 0.1 | 0.6 | 0.4
COc1ccc(S(=O)(=O)N2CCCC2)cc1Br | -0.5 | -1.6 | 5.8 | -0.6 | 6.1 | 4.8
COCCCNc1oc(-c2ccccc2F)nc1C#N | . | 25.3* | -2.0 | 0.4 | -32.4 | 0.0
CS(=O)(=O)N1[C@H](C#N)[C@H](c2ccccc2)[C@@H]1CO | . | 3.5 | -4.7 | -0.8 | -28.3 | -1.1
CCOc1ccccc1-n1nnnc1SCC(=O)NC(=O)NCc1ccco1 | -1.4 | . | . | 4.6 | -4.8 | .
